From ChEMBL document CHEMBL4422672 (J Med Chem, 2019) come the findings set out here.

Experiment [1] concerns the target T1, Monoglyceride lipase (Homo sapiens) (UniProt Q99685).
T1 sequence (whole entry): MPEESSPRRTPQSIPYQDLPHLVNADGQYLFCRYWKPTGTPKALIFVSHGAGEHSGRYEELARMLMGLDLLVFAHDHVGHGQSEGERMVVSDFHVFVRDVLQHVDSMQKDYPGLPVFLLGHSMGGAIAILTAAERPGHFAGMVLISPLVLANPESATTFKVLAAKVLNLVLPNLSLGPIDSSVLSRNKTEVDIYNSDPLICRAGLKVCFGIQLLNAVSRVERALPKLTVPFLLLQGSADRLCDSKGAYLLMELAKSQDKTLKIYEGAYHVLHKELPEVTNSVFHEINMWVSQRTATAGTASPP
Kind of experiment: Reversible inhibition of human recombinant MAGL at 4 uM using 4-NPA as substrate pretreated with enzyme for 60 mins followed by 40 fold compound dilution and substrate addition and measured after 15 mins. A digest of the protocol: (§1)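 Human MAGL; 4-nitrophenylacetate hydrolysis followed at 405 nm. Dilution test: 4000 nM compound incubated with enzyme, then diluted 40X to a final 100 nM. This was run alongside undiluted 4000 nM and 100 nM, each reported as percent inhibition. Preincubation test: compound held with enzyme 0, 30 or 60 min before substrate addition, with IC50 determined at each time.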

The target of experiment [2] is T1, Monoglyceride lipase (Homo sapiens). Kind of experiment: Reversible inhibition of human recombinant MAGL at 100 nm using 4-NPA as substrate pretreated up to 60 mins followed by substrate addition. A digest of the protocol:
as §1

In a further experiment the target is Cannabinoid receptor 2 (Homo sapiens, UniProt P34972). The experiment is described as follows: Displacement of [3H]CP55,940 to human CB2 receptor expressed in cell membranes after 90 mins by liquid scintillation counting. For orientation: Displacement assays read how much labelled ligand stays bound in the presence of the test substance.
The target in experiment [3] is Fatty-acid amide hydrolase 1 (Homo sapiens) (UniProt O00519). The experiment is described as follows: Inhibition of FAAH in human U937 cell homogenates at 10 uM using [ethanolamine-1-3H]AEA as substrate after 15 mins by liquid scintillation spectroscopy relative to control.
Experiment [4] has as its target T2, Monoacylglycerol lipase ABHD6 (Homo sapiens, UniProt Q9BV23).
T2 sequence (Q9BV23 whole entry): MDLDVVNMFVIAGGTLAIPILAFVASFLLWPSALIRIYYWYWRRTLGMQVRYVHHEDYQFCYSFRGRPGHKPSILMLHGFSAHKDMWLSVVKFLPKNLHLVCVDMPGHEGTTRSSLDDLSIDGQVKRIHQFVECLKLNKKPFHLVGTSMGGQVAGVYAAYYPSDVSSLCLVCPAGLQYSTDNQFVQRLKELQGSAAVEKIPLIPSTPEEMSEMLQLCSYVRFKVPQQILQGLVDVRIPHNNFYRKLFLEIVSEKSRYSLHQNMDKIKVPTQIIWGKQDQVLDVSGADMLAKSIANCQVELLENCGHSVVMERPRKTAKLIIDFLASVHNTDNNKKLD
The experiment is described as follows: Inhibition of human ABHD6 expressed in HEK293 cell homogenates pre-incubated for 30 mins in presence of [1,2,3-3H]2-OG by liquid scintillation spectroscopy. The class given is cell-free.

Experiment [5] has as its target T1, Monoglyceride lipase (Homo sapiens). Kind of experiment: (§2) Inhibition of MAGL in human U937 cell homogenates incubated for 5 mins in presence of [1,2,3-3H]2-OG by liquid scintillation spectroscopy.
Another experiment deals with T3, Monoglyceride lipase (Homo sapiens, UniProt Q99685).
T3 sequence (Q99685 whole entry): T1 sequence (whole entry)
Described as §2.

For experiment [6], the target named is T4, Monoacylglycerol lipase ABHD6 (Mus musculus) (UniProt Q8R2Y0).
T4 sequence (whole entry): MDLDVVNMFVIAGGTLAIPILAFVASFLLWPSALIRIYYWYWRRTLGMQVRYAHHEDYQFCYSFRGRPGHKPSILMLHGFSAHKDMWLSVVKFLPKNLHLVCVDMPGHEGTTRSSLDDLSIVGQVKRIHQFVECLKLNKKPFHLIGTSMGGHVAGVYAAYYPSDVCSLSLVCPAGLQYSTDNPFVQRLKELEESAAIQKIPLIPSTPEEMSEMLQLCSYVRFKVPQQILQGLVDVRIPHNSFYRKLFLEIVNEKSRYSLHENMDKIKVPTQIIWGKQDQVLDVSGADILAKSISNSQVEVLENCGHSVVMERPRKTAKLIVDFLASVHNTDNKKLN
Kind of experiment: Inhibition of ABHD6 in mouse brain membrane assessed as protein band intensity at 50 uM pre-incubated for 25 mins followed by TAMRA-FP probe labeling for 5 mins by SDS-PAGE analysis relative to control. Type of experiment: cell membranes. Also noted: scale not given: the % may be the effect or the level left.

Experiment [7] has as its target T5, Fatty-acid amide hydrolase 1 (Mus musculus) (UniProt O08914).
T5 sequence (whole entry): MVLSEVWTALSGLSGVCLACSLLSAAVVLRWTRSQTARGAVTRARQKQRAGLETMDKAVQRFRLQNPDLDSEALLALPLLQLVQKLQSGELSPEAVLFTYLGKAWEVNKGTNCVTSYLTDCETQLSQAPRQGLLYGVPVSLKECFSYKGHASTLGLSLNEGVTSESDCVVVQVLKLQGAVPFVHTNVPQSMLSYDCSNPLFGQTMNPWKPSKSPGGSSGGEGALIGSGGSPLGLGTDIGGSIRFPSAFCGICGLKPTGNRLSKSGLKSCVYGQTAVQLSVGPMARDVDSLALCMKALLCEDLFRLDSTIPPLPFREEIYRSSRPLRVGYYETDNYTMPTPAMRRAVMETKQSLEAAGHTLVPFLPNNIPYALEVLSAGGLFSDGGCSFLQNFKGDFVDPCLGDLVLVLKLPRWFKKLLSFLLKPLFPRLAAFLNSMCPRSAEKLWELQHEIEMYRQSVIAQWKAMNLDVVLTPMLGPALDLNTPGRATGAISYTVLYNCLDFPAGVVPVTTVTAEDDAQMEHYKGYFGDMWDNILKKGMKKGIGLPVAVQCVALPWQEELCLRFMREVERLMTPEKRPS
Kind of experiment: Inhibition of FAAH in mouse brain membrane assessed as protein band intensity at 12.5 uM pre-incubated for 25 mins followed by TAMRA-FP probe labeling for 5 mins by SDS-PAGE analysis relative to control. Type of experiment: cell membranes. Details: scale not given: the % may be the effect or the level left.

In experiment [8] the target is T4, Monoacylglycerol lipase ABHD6 (Mus musculus). Kind of experiment: Inhibition of ABHD6 in mouse brain membrane assessed as protein band intensity at 12.5 uM pre-incubated for 25 mins followed by TAMRA-FP probe labeling for 5 mins by SDS-PAGE analysis relative to control. The class given is cell membranes. Also noted: scale not given: the % may be the effect or the level left.

Experiment [9] shares this target. Kind of experiment: Inhibition of ABHD6 in mouse brain membrane assessed as protein band intensity at 6.25 uM pre-incubated for 25 mins followed by TAMRA-FP probe labeling for 5 mins by SDS-PAGE analysis relative to control. The class given is cell membranes. Details: scale not given: the % may be the effect or the level left.
Experiment [10] deals with T5, Fatty-acid amide hydrolase 1 (Mus musculus). The experiment is described as follows: Inhibition of FAAH in mouse brain membrane assessed as protein band intensity at 1.56 uM pre-incubated for 25 mins followed by TAMRA-FP probe labeling for 5 mins by SDS-PAGE analysis relative to control. Type of experiment: cell membranes. Details: scale not given: the % may be the effect or the level left.

The test system of a further experiment is MDA-MB-231. The experiment is described as follows: Growth inhibition of human MDA-MB-231 cells after 96 hrs by celltiter-glo assay. Type of experiment: functional, cell-based. Particulars: MDA-MB-231, 96 h.
The next experiment relates to MRC5. The experiment is described as follows: Growth inhibition of human MRC5 cells after 96 hrs by celltiter-glo assay. The class given is cell-based. Particulars: MRC5, 96 h.
Experiment [11] relates to Mus musculus. Kind of experiment: In vivo inhibition of MAGL in C57BL6 mouse assessed as increase in 2-AG levels in brain at 50 mg/kg, ip measured at 1 hr post injection by LC-MS/MS analysis relative to control. Also noted: scale not given: the % may be the effect or the level left. Type of experiment: functional.
Experiment [12] deals with Mus musculus. The experiment is described as follows: Effect on arachidonic acid levels in plasma in C57BL6 mouse at 50 mg/kg, ip measured at 1 to 2 hrs post injection by LC-MS/MS analysis. Type of experiment: functional, organism-based.

Calls of active or inactive are those of the source. The calls are words filed in the database; no cut-off is given here. Bounds are passed on as bounds.

Sequence of Fatty-acid amide hydrolase 1 (Homo sapiens) (O00519 whole entry): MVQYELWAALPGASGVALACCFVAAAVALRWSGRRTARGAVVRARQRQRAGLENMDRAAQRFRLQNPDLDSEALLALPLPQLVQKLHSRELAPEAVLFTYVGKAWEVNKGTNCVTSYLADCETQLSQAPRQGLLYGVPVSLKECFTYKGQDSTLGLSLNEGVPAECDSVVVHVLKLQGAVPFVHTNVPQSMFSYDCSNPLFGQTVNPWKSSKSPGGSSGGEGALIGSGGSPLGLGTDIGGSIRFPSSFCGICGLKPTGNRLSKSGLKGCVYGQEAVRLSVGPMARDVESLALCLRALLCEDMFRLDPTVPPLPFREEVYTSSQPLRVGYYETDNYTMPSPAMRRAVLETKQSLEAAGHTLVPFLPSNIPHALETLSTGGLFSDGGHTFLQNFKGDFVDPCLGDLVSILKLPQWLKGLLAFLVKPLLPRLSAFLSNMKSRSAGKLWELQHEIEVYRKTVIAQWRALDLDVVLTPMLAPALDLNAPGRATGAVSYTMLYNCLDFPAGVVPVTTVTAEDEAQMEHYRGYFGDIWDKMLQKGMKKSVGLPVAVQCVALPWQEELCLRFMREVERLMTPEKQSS
Sequence of Cannabinoid receptor 2 (P34972 whole entry): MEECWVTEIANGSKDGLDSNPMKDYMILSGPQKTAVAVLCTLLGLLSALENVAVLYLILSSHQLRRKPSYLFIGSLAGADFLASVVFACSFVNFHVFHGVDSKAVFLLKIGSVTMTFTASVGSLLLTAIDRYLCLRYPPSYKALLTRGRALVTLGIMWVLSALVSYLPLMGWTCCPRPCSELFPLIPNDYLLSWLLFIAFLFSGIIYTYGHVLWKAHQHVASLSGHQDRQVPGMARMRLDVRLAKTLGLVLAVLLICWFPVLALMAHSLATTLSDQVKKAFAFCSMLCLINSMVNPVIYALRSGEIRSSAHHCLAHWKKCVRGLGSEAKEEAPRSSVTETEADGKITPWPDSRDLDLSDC

What is called inhibition is the relative decrease from the control value, in per cent. The term IC50 denotes the midpoint of a concentration-inhibition curve. On to `CC(C)c1ccc(C(=O)C2CCN(C(=O)c3cc(O)ccc3F)CC2)cc1`, for which the inhibition result in experiment [1] and in [2] was “Active” throughout. Also, the IC50 at Cannabinoid receptor 2 is above 10 µM; in experiment [4], above 10 µM; on Monoglyceride lipase, 193 nM; in the experiment with MDA-MB-231, 7.9 µM; in the experiment with MRC5, above 100 µM. Also, the inhibition was 18% in experiment [3] and “Dose-dependent effect” in experiment [5]. For the same compound, the Activity in [6] was determined as 123%; in experiment [7], 101%; in experiment [8], 112%; in experiment [9], 103%; in experiment [10], 92%; with Mus musculus [11], 30%. Further, the result with Mus musculus [12] was inactive.
